Test results taken from ChEMBL document CHEMBL3400032 (Bioorg Med Chem, 2015).
Active and inactive are the calls of the source. No cut-off for these calls is given here.

Columns and labels:
Rattus norvegicus [1] = assay: AUC in rat assessed as 2-(3-aminopiperidin-1-yl)-3-(2-chlorobenzyl)-5-methyl-4-oxo-4,5-dihydro-3H-imidazo[4,5-c]quinoline-8-carboxylic acid level at 20 mg/kg, po; type: ADME, organism-based, Plasma; design: dose 20 mg/kg, route oral; settings: in vivo
Rattus norvegicus [2] = assay: Oral bioavailability in rat assessed as 2-(3-aminopiperidin-1-yl)-3-(2-chlorobenzyl)-5-methyl-4-oxo-4,5-dihydro-3H-imidazo[4,5-c]quinoline-8-carboxylic acid level at 20 mg/kg; type: ADME, organism-based; settings: in vivo
[3] = Drug metabolism in Sprague-Dawley rat liver S9 fraction assessed as compound remaining at 1 uM after 30 mins by HPLC/MS/MS analysis relative to control; type: ADME, subcellular; settings: read-out: Stability
Outline: (§1)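 Test compound at 1 µM final, incubated 30 min at 37 °C in serum, or in S9 mix (50 mM potassium phosphate pH 7.4, 3 mM NADPH, 1 mg protein/mL pooled male SD rat or human liver S9). Preincubated 5 min at 37 °C, compound added in acetonitrile–water (1:1), stopped with ice-cold acetonitrile, centrifuged, filtered, parent and carboxylate hydrolysate quantified by HPLC-MS/MS.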

Serum [4] = assay: Drug metabolism in human serum assessed as 2-(3-aminopiperidin-1-yl)-3-(2-chlorobenzyl)-5-methyl-4-oxo-4,5-dihydro-3H-imidazo[4,5-c]quinoline-8-carboxylic acid formation at 1 uM after 30 mins by HPLC/MS/MS analysis relative to control; type: ADME, cell-free; settings: 0.5 h; outline: as §1
[5] = Solubility of the compound at pH 2.5; type: physicochemical; settings: buffer
Rattus norvegicus [6] = assay: Tmax in rat assessed as 2-(3-aminopiperidin-1-yl)-3-(2-chlorobenzyl)-5-methyl-4-oxo-4,5-dihydro-3H-imidazo[4,5-c]quinoline-8-carboxylic acid level at 20 mg/kg, po; type: ADME, organism-based; design: dose 20 mg/kg, route oral; settings: in vivo
[7] = Drug metabolism in rat serum assessed as compound remaining at 1 uM after 30 mins by HPLC/MS/MS analysis relative to control; type: ADME, cell-free; settings: read-out: Stability; outline: as §1
[8] = Solubility of the compound at pH 5.5; type: physicochemical; settings: buffer
Rattus norvegicus [9] = assay: In vivo inhibition of DPP4 in Sprague-Dawley rat at 3 mg/kg, po after 10 hrs; type: functional
Outline: (§2)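 Male SD rats, 11 weeks, fasted 24 h before predose sampling and throughout; single oral gavage 3 mg/kg. Blood taken −0.5, 1, 2, 4, 6, 10, 24 h. Plasma DPP-4 activity: Gly-Pro-MCA substrate, HEPES/NaCl/MgCl2 buffer pH 7.8, stopped with 5% acetic acid after 20 min, AMC fluorescence 360/460 nm against AMC standard curve; duplicates, background-subtracted, mU/mL plasma.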

[10] = Drug metabolism in human liver S9 fraction assessed as 2-(3-aminopiperidin-1-yl)-3-(2-chlorobenzyl)-5-methyl-4-oxo-4,5-dihydro-3H-imidazo[4,5-c]quinoline-8-carboxylic acid formation at 1 uM after 30 mins by HPLC/MS/MS analysis relative to control; type: ADME, subcellular; settings: s9, 0.5 h; outline: as §1
Rattus norvegicus [11] = assay: Reduction of blood glucose level in Zucker fatty rat model at 1 mg/kg, po by OGTT analysis; type: functional, organism-based; design: dose 1 mg/kg
[12] = Solubility of the compound at pH 7.4; type: physicochemical; settings: buffer
Rattus norvegicus [13] = assay: Cmax in rat assessed as 2-(3-aminopiperidin-1-yl)-3-(2-chlorobenzyl)-5-methyl-4-oxo-4,5-dihydro-3H-imidazo[4,5-c]quinoline-8-carboxylic acid level at 20 mg/kg, po; type: ADME, organism-based; design: dose 20 mg/kg, route oral; settings: in vivo
Plasma = assay: Plasma concentration in rat at 20 mg/kg, po; type: ADME, organism-based; design: dose 20 mg/kg, route oral; settings: in vivo
Outline: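 Rats dosed orally with prodrug; plasma levels of prodrug and carboxylate active metabolite measured over time, limit of quantification 1.0 ng/mL.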

[14] = Permeability of the compound at pH 7.4 by PAMPA; type: ADME; settings: read-out: permeability
Serum [15] = assay: Drug metabolism in rat serum assessed as 2-(3-aminopiperidin-1-yl)-3-(2-chlorobenzyl)-5-methyl-4-oxo-4,5-dihydro-3H-imidazo[4,5-c]quinoline-8-carboxylic acid formation at 1 uM after 30 mins by HPLC/MS/MS analysis relative to control; type: ADME, cell-free; settings: 0.5 h; outline: as §1
Rattus norvegicus [16] = assay: Reduction of blood glucose level in po dosed Zucker fatty rat model by OGTT analysis; type: functional, organism-based
[17] = Drug metabolism in Sprague-Dawley rat liver S9 fraction assessed as 2-(3-aminopiperidin-1-yl)-3-(2-chlorobenzyl)-5-methyl-4-oxo-4,5-dihydro-3H-imidazo[4,5-c]quinoline-8-carboxylic acid formation at 1 uM after 30 mins by HPLC/MS/MS analysis relative to control; type: ADME, subcellular; settings: s9, 0.5 h; outline: as §1
Rattus norvegicus [18] = assay: In vivo inhibition of DPP4 in Sprague-Dawley rat at 3 mg/kg, po after 1 hr; type: functional; outline: as §2
[19] = Drug metabolism in human serum assessed as compound remaining at 1 uM after 30 mins by HPLC/MS/MS analysis relative to control; type: ADME, cell-free; settings: read-out: Stability; outline: as §1
[20] = Permeability of the compound at pH 5 by PAMPA; type: ADME; settings: read-out: permeability
[21] = Drug metabolism in human liver S9 fraction assessed as compound remaining at 1 uM after 30 mins by HPLC/MS/MS analysis relative to control; type: ADME, subcellular; settings: read-out: Stability; outline: as §1

AUC (Rattus norvegicus [1]): 728 ng·h/mL | F (Rattus norvegicus [2]): 35% | remaining at 0.5 h, 1 µM [3]: < 0.5% | Drug metabolism (Serum [4]): metabolite_detected | solubility [5]: 210 µg/mL | Tmax (Rattus norvegicus [6]): 2 h | remaining at 0.5 h, 1 µM [7]: < 0.5% | solubility [8]: 3 µg/mL | Drug metabolism [10]: metabolite_detected | solubility [12]: < 1 µg/mL | Cmax (Rattus norvegicus [13]): 94.1 ng/mL | Cp (Plasma): < 1 ng/mL | Papp [14]: 12.1 ×10⁻⁶ cm/s | Drug metabolism (Serum [15]): metabolite_detected | Drug metabolism [17]: metabolite_detected | remaining at 0.5 h, 1 µM [19]: < 0.5% | Papp [20]: 10.3 ×10⁻⁶ cm/s | remaining at 0.5 h, 1 µM [21]: 7.8%
SMILES: Cc1oc(=O)oc1COC(=O)c1ccc2c(c1)c1nc(N3CCC[C@@H](N)C3)n(Cc3ccccc3Cl)c1c(=O)n2C.Cl
inhibition in vivo at 3 mg/kg (Rattus norvegicus [9]): 64% | Activity (Rattus norvegicus [11]): Active | Activity (Rattus norvegicus [16]): Dose-dependent effect | inhibition in vivo at 3 mg/kg (Rattus norvegicus [18]): 87%
